Data taken from article PMC12235443 (RSC Chemical Biology, 2025).
Square brackets hold non-standard residues; d marks the D form. Peptide text beside a SMILES is read from it. 2Nal = N[C@@H](Cc1ccc2ccccc2c1)C(=O)O

Legend:
[1] = target: iCP-PA28-activated complex (Homo sapiens, UniProt P28062); assay: LC-MS hydrolysis of dialanine substrates by iCP-PA28-activated complex; format: biochemical; details: 25 µM substrate, iCP + 7.5X PA28, 4 hours, triplicate, Fig. 3B
Outline: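 Purified human iCP, activated with PA28, incubated with 25 μM test substrate for 4 hours. Each substrate is a modified recognition sequence joined to a constant dialanine cargo, with expected cleavage at the amide bond between them. Products analysed by LC-MS as percent degraded. Triplicate, mean ± standard deviation. Singly modified substrates compared with the unmodified-sequence dialanine control by t-test.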

iCP over sCP = assay: Selectivity index, mean iCP percent degraded over sCP percent degraded; format: biochemical

Hydrolysis by iCP-PA28-activated complex compared with control ATMWAA [1]	Molecule	Isoform selectivity for the iCP (iCP over sCP; Fig. 3C conditions)	Increase of substrate selectivity for the iCP compared with the ATMW scaffold (iCP over sCP; ratio of selectivity indices, analogue vs ATMWAA)
hydrolyzed well by the iCP	CSCC[C@H](NC(=O)[C@@H](NC(=O)[C@H](C)N)[C@@H](C)O)C(=O)N[C@@H](Cc1ccc2ccccc2c1)C(=O)N[C@@H](C)C(=O)N[C@@H](C)C(N)=O [ATM(2-Nal)] (H-ATM[2Nal]AA-NH2)	not isoform selective	–
–	morph-Ala-Orn-(Met?O2)-Trp(7,Me) [mAO(Met=O2) W(7,Me)]	–	about 3 fold
